Data reported in ChEMBL document CHEMBL4715751, “Novel N-substituted indole Schiff bases as dual inhibitors of cyclooxygenase-2 and 5-lipoxygenase enzymes: Synthesis, biological activities in vitro and docking study” (Eur J Med Chem, 2016).
Active and inactive are the calls of the source. The calls are words filed in the database; no cut-off is given here.

What was measured:
[1] = test system: HUVEC; assay: Antiinflammatory activity in HUVEC assessed as reduction in TNF-alpha-induced E-selectin expression at 50 uM preincubated for 30 mins followed by TNF-alpha addition and measured after 4 hrs by ELISA; format: functional; details: Homo sapiens, time 4.5 hrs
Procedure, shortened: (§1)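 HUVECs seeded at 1×10^4/well and grown to confluence; indole derivatives (50 μM) added 30 min before TNFα 10 ng/ml, then 4 h further incubation. Cells fixed and E-selectin (ELAM) measured by ELISA. Parallel Calcein AM read-out monitored non-specific toxicity. Curcumin 10 μM served as positive control.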

[2] = test system: CCRF-CEM; assay: Cytotoxicity against human CEM cells assessed as reduction in cell viability after 72 hrs by calcein-AM staining based fluorescence analysis
Procedure, shortened: (§2)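 Cells in DMEM with 10% FBS, 2 mmol/l L-glutamine, penicillin/streptomycin, 37 °C, 5% CO2. About 1.0×10^5 cells/ml plated, stabilized 24 h, then compounds added from DMSO stocks (final DMSO ≤0.6%), six 3-fold dilutions, top final concentration generally 50 µM. After 72 h, Calcein AM added for 1 h. Fluorescence expressed as % of DMSO controls; IC50 taken from dose-response curves. Means ±SD of three independent experiments in triplicate.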

[3] = test system: MCF7; assay: Cytotoxicity against human MCF7 cells assessed as reduction in cell viability after 72 hrs by calcein-AM staining based fluorescence analysis; details: MCF7, 72 h; procedure, shortened: as §2
[4] = test system: HeLa; assay: Cytotoxicity against human HeLa cells assessed as reduction in cell viability after 72 hrs by calcein-AM staining based fluorescence analysis; procedure, shortened: as §2
[5] = test system: BJ; assay: Cytotoxicity against human BJ cells assessed as reduction in cell viability after 72 hrs by calcein-AM staining based fluorescence analysis; procedure, shortened: as §2
[6] = target: T1, Prostaglandin G/H synthase 1 (Ovis aries, UniProt P05979); assay: Inhibition of ovine COX-1 assessed as appearance of oxidized TMPD level by EIA method
T1 sequence (P05979 whole entry): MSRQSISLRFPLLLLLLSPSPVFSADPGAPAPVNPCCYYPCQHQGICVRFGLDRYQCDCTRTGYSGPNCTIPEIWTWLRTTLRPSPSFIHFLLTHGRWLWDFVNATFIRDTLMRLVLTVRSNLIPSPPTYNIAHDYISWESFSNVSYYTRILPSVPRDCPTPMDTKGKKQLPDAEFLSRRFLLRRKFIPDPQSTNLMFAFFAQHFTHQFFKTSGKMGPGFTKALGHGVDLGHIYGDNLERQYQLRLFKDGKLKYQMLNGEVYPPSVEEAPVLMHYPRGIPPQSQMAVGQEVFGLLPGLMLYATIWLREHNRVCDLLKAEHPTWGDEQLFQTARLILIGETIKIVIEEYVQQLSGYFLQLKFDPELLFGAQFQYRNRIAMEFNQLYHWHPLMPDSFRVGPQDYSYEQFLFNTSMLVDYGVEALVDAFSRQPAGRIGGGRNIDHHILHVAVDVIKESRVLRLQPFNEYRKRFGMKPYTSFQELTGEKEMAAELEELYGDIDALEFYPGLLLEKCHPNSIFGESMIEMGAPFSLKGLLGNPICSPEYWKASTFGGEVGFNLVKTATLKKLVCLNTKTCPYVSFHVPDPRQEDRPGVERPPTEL

[7] = Inhibition of potato 5-LOX assessed as reduction in hydroperoxide level by EIA method; set-up: species or system Solanum tuberosum
Procedure, shortened: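 Potato 5-LOX kit detecting hydroperoxides formed by lipoxygenation. Compounds dissolved in minimal DMSO and diluted in 0.1 M Tris HCl, pH 7.4, tested at 0.001, 1, 5, 10 μM. IC50 derived per the manufacturer's instructions, mean of two determinations.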

[8] = test system: HUVEC; assay: Antiinflammatory activity in HUVEC assessed as reduction in TNF-alpha-induced E-selectin expression at 30 to 50 uM preincubated for 30 mins followed by TNF-alpha addition and measured after 4 hrs by ELISA; format: functional; details: dose 30-50 µM, time 4.5 hrs; for Activity: Homo sapiens; procedure, shortened: as §1
[9] = test system: HUVEC; assay: Cytotoxicity against HUVEC assessed as reduction in cell viability measured after 24 hrs by calcein-AM staining based fluorescence analysis; set-up: species or system Homo sapiens; details: for Activity: human, huvec, time 24 hrs

Structure (SMILES)	Activity [1]	IC50 [2] [µM]	IC50 [3] [µM]	IC50 [4] [µM]	IC50 [5] [µM]	IC50 [6] [µM]	IC50 [7] [µM]	Activity [8]	Activity [9]	inhibition at 50 µM [1] [%]	IC50 ([9]; Homo sapiens, HUVEC) [µM]	inhibition (INH) [8] [%]
CCOC(=O)c1ccc(NC(=O)Cn2cc(/C=N/c3c(C)n(C)n(-c4ccccc4)c3=O)c3ccccc32)cc1	Active	29.7	38.1	24.8	50	–	–	–	–	–	–	–
CC(=O)c1ccc(NC(=O)Cn2cc(/C=N/c3c(C)n(C)n(-c4ccccc4)c3=O)c3ccccc32)cc1	Active	42.9	> 50	> 50	> 50	–	–	–	–	–	–	–
CC(=O)c1ccc(NC(=O)Cn2cc(/C=N/n3cnnc3)c3ccccc32)cc1	Active	> 50	> 50	> 50	> 50	–	–	–	–	–	–	–
Cc1c(/N=C/c2cn(CC(=O)Nc3ccc(O)cc3)c3ccccc23)c(=O)n(-c2ccccc2)n1C	Active	> 50	> 50	> 50	50	–	–	–	–	–	–	–
O=C(c1ccccc1)n1cc(/C=N/n2cnnc2)c2ccccc21	–	–	–	–	–	10.4	6.54	Active	Non-Toxic	–	–	–
Cc1c(/N=C/c2cn(CC(=O)Nc3ccccc3)c3ccccc23)c(=O)n(-c2ccccc2)n1C	Active	> 50	> 50	> 50	> 50	–	–	–	–	–	–	–
Cc1c(/N=C/c2cn(C(=O)c3ccccc3)c3ccccc23)c(=O)n(-c2ccccc2)n1C	–	–	–	–	–	7.65	7.54	Active	Non-Toxic	–	–	–
COc1ccc(NC(=O)Cn2cc(/C=N/c3c(C)n(C)n(-c4ccccc4)c3=O)c3ccccc32)cc1	Active	50	> 50	> 50	50	–	–	–	–	–	–	–
COc1ccc(NC(=O)Cn2cc(/C=N/n3cnnc3)c3ccccc32)cc1	–	> 50	> 50	> 50	> 50	–	–	–	–	15	–	–
Cc1c(/N=C/c2cn(C(=O)c3ccc(Cl)cc3)c3ccccc23)c(=O)n(-c2ccccc2)n1C	–	–	–	–	–	9.25	9.11	Active	Non-Toxic	–	–	–
O=C(c1ccc(Cl)cc1)n1cc(/C=N/n2cnnc2)c2ccccc21	–	–	–	–	–	8.65	8.11	Active	Non-Toxic	–	–	–
Cc1ccc(NC(=O)Cn2cc(/C=N/c3c(C)n(C)n(-c4ccccc4)c3=O)c3ccccc32)cc1	Active	42	> 50	> 50	49	–	–	–	–	–	–	–
C(=N\n1cnnc1)/c1c[nH]c2ccccc12	Active	> 50	> 50	9.9	> 50	–	–	–	–	–	–	–
O=c1c(O)c(-c2ccc(O)c(O)c2)oc2cc(O)cc(O)c12 [QUERCETIN]	–	–	–	–	–	–	5.96	–	–	–	–	–
C(=N\n1cnnc1)/c1cn(Cc2ccccc2)c2ccccc12	–	–	–	–	–	9.21	7.41	Active	–	–	14.9	–
O=C(Cn1cc(/C=N/n2cnnc2)c2ccccc21)Nc1ccc(O)cc1	Active	> 50	> 50	> 50	> 50	–	–	–	–	–	–	–
CCOC(=O)c1ccc(NC(=O)Cn2cc(/C=N/n3cnnc3)c3ccccc32)cc1	–	> 50	> 50	> 50	31.3	–	–	–	–	15	–	–
Cc1c(/N=C/c2cn(Cc3ccccc3)c3ccccc23)c(=O)n(-c2ccccc2)n1C	–	–	–	–	–	11.2	5.98	Active	Non-Toxic	–	–	–
Cc1ccc(C(=O)n2cc(/C=N/n3cnnc3)c3ccccc32)cc1	–	–	–	–	–	7.89	6.54	–	Non-Toxic	–	–	33
O=C(Cn1cc(/C=N/n2cnnc2)c2ccccc21)Nc1ccccc1	Active	> 50	> 50	> 50	> 50	–	–	–	–	–	–	–
Cc1c(/N=C/c2c[nH]c3ccccc23)c(=O)n(-c2ccccc2)n1C	Active	> 50	> 50	> 50	> 50	–	–	–	–	–	–	–
Cc1ccc(NC(=O)Cn2cc(/C=N/n3cnnc3)c3ccccc32)cc1	Active	> 50	> 50	> 50	> 50	–	–	–	–	–	–	–
Cc1ccc(C(=O)n2cc(/C=N/c3c(C)n(C)n(-c4ccccc4)c3=O)c3ccccc32)cc1	–	–	–	–	–	10.8	5.78	Active	Non-Toxic	–	–	–
